Assay results taken from ChEMBL document CHEMBL1159207, “Structure and antimicrobial activity of diterpenes from the roots of Plectranthus hereroensis” (1994).
In brackets after ≈: the same amount, converted by molar mass.

Key:
[1] = system: Enterococcus faecalis; assay: Antimicrobial activity against Streptococcus faecalis by twofold serial broth microdilution assay; format: functional
How it was run: (§1)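 Twofold serial broth microdilution in sterile Mueller-Hinton broth, over 500 µg/ml to 7.8 µg/ml. Samples were added as solutions in Me₂CO or MeOH, with solvent blanks included. After 24 h at 37°, MIC was taken as the lowest concentration that inhibited growth.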

[2] = system: Shigella dysenteriae; assay: Antimicrobial activity against Shigella dysenteriae by twofold serial broth microdilution assay; format: functional
[3] = system: Escherichia coli; assay: Antimicrobial activity against Escherichia coli by twofold serial broth microdilution assay; format: functional; how it was run: as §1
[4] = system: Pseudomonas aeruginosa; assay: Antimicrobial activity against Pseudomonas aeruginosa by twofold serial broth microdilution assay; format: functional; how it was run: as §1
[5] = system: Salmonella typhimurium; assay: Antimicrobial activity against Salmonella Typhimurium by twofold serial broth microdilution assay; format: functional, Salmonella enterica subsp. enterica serovar Typhimurium; conditions: Salmonella enterica; how it was run: as §1
[6] = system: Candida albicans; assay: Antimicrobial activity against Candida albicans by twofold serial broth microdilution assay; format: functional
How it was run: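 Samples were added as Me₂CO or MeOH solutions, with solvent blanks. Incubation was 24 h at 37°. MIC was the lowest concentration preventing visible growth of the organism.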

[7] = system: Staphylococcus aureus; assay: Antimicrobial activity against Staphylococcus aureus by twofold serial broth microdilution assay; format: functional; how it was run: as §1
[8] = system: Vibrio cholerae; assay: Antimicrobial activity against Vibrio cholerae by twofold serial broth microdilution assay; format: functional

Row | Structure (SMILES) | MIC [1] | MIC [2] | MIC [3] | MIC [4] | MIC [5] | MIC [6] | MIC [7] | MIC [8]
1 | C=CCC1=C(O)C(=O)C2=C(C1=O)[C@H](O)C[C@H]1C(C)(C)CCC[C@]21C | ≥ 500 µg/mL | ≥ 500 µg/mL | ≥ 500 µg/mL | 250 µg/mL (≈ 757 µM) | ≥ 500 µg/mL | 125 µg/mL (≈ 378 µM) |  | 
2 | CC(C)C1=C(O)C(=O)C2=C(C1=O)[C@H](O)C[C@H]1C(C)(C)CCC[C@]21C [HORMINONE] | ≥ 500 µg/mL | ≥ 500 µg/mL | ≥ 500 µg/mL | 250 µg/mL (≈ 752 µM) | ≥ 500 µg/mL | 250 µg/mL (≈ 752 µM) | 7.8 µg/mL (≈ 23.5 µM) | 7.8 µg/mL (≈ 23.5 µM)
